Screens as filed in PubChem BioAssay.
Compounds with a hit are over-represented: about 1.9% of the library has one in this group of screens.
Vif imaging: inhibitors of HIV Vif. HEK293T cells, Vif self-association by quenched fluorescence, imaging, 24 h. inhibition, % at 7.49 µM. 340,000 compounds, 0.35% hits. AID 602346; in the data active = inhibition above about 50%, passing the limit was not always enough
bovine MsrA act: activators of bovine methionine sulfoxide reductase A. AID 602163. 360,000 compounds, 0.3% hits. purified bovine MsrA, absorbance read-out. activation, % at 10.6 µM; in the data active = activation above about 7.5%;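 also: 0% = vehicle and 100% = reference activator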
MsrA inh: bovine MsrA inhibition; inhibition, % at 15.5 µM; AID 651718; 360,000 compounds, 0.75% hits; purified bovine MsrA, absorbance read-out;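 also: 0% = vehicle wells with enzyme and 100% = reference inhibitor wells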
Glyco luc inh: N-linked glycosylation inhibition. reporter increase, % at 12.5 µM. AID 588692. 360,000 compounds, 0.23% hits. D54 ERlucT glycosylation luciferase reporter, 24 h; percent of 100 nM tunicamycin response;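 active = mean luciferase reporter signal, scaled so untreated is 0 and the glycosylation-blocking control 100, at or above a set limit in every replicate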;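 also: luciferase carries N-glycosylation sites so blocking glycosylation raises the light; 0% = median of neutral control wells and 100% = median of 100 nM tunicamycin wells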
UCH37 DUB inh: blocks the human deubiquitinase UCH37. purified proteasome/UCH37, Ub-AMC cleavage fluorescence. 330,000 compounds, 0.33% hits. inhibition, % (concentration not given with the values);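 active = mean inhibition over replicate wells above about 20%, limit read from the data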;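 also: 0% = compound-free wells with enzyme and 100% = wells lacking proteasome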
Target sequence (Q9Y5K5 whole entry, looked up): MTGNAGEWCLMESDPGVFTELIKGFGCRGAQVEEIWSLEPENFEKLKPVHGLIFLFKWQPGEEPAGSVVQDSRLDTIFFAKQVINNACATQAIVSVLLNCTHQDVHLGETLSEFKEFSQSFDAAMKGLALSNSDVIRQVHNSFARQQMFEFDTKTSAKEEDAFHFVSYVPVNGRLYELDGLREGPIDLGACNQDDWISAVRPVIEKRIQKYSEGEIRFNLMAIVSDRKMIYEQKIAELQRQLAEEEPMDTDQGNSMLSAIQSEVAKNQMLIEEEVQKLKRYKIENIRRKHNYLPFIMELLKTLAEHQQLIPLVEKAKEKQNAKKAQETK
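system = Proteasome-associated human UCH37 deubiquitinase | amount = 0.15 nM proteasome as dispensed | medium = pH 7.4 Tris-HCl (50 mM) with ovalbumin, ATP-MgCl2, DTT | incubation = 30 min preincubation with enzyme, 25 min cleavage at room temperature | detection = AMC fluorescence 355/460 nm | read-out basis = percent inhibition | controls = no-proteasome and no-compound wells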
aDG glyco up: increases alpha dystroglycan glycosylation. Pro5-aDG cells, alpha-DG glycosylation AlphaScreen (IIH6); 0% Pro5, 100% B10-LARGE cell signal. 360,000 compounds, 0.22% hits. activation, % at 10 µM;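 active = activation of at least 8% versus controls, or a plate z-score of at least 8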;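 also: Pro5 are CHO cells carrying HIG-tagged alpha-DG that lacks glycosylation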
MsrA inh confirm: confirmation of bovine MsrA inhibitors | purified bovine MsrA, absorbance read-out | inhibition, % at 15.5 µM | 2,300 compounds, 41% hits | shares compounds with MsrA inh | AID 651822;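 also: coupled to thioredoxin reductase with NADPH and selenocystamine and DMSO as substrate; 0% = vehicle only and 100% = full effect of reference inhibitor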
* = called active by the depositor. Rule as the data show it, unless noted: active = inhibition above about 4.5%; inactive = the rest.

What do the screens show for `Cc1ccc(C(=O)N/N=C/c2ccc3c(c2)OCO3)o1`?
Vif imaging: -8.6; bovine MsrA act: -7.0; MsrA inh: 5.8*; Glyco luc inh: -2.8; aDG glyco up: -0.1; MsrA inh confirm: 5.7*

How did O=C(O)CCCC(=O)Nc1ccc(N=Nc2ccccc2)cc1 do in these assays?
bovine MsrA act: 0.2; MsrA inh: 6.6*; Glyco luc inh: 0.6; UCH37 DUB inh: 16.3; aDG glyco up: -0.3; MsrA inh confirm: 3.0

What do the screens show for `CCN1CCN(c2nc(Nc3ccccc3)nc(N)c2[N+](=O)[O-])CC1`?
bovine MsrA act: 2.1; MsrA inh: 4.8*; Glyco luc inh: 2.5; UCH37 DUB inh: 10.6; aDG glyco up: -0.1; MsrA inh confirm: 3.5

Results for Cc1cc(NN=Cc2ccco2)c2ccccc2n1 ?
UCH37 DUB inh: -13.7

How did Cc1cccc(-n2cnc3c(c2=O)c2nc4ccccc4nc2n3Cc2ccco2)c1 do in these assays?
Vif imaging: 3.6; bovine MsrA act: -2.9; MsrA inh: 0.9; Glyco luc inh: -0.4; UCH37 DUB inh: -6.4; aDG glyco up: -0.1

Results for CC(=NNC(=O)c1ccc(NS(=O)(=O)c2cccs2)cc1)c1ccncc1 ?
UCH37 DUB inh: 0.1

Results for COc1ccc(S(=O)(=O)/N=C2\C=C(Nc3ccc(O)cc3)C(=O)c3ccccc32)cc1 ?
Vif imaging: -7.9; bovine MsrA act: 6.2; MsrA inh: 34.8*; Glyco luc inh: -19.0; aDG glyco up: -0.6; MsrA inh confirm: 33.5*

What do the screens show for `COc1ccc(C(=O)/C=C/c2ccc(O)cc2)cc1`?
Vif imaging: 6.8; bovine MsrA act: -2.4; MsrA inh: 5.0*; Glyco luc inh: 5.8; UCH37 DUB inh: -0.7; aDG glyco up: 0.2; MsrA inh confirm: 4.1

What do the screens show for `COc1ccc(C=CC(=O)c2ccc([N+](=O)[O-])cc2)cc1`?
Vif imaging: 7.3; bovine MsrA act: 0.7; MsrA inh: -0.5; Glyco luc inh: -2.9; UCH37 DUB inh: 5.7; aDG glyco up: 0.2

How did COc1ccc(/C(N)=N/OC(=O)CN(C)S(=O)(=O)c2ccccc2)cc1 do in these assays?
Vif imaging: -1.4; bovine MsrA act: -11.6; MsrA inh: -0.5; Glyco luc inh: -1.5; UCH37 DUB inh: -1.1; aDG glyco up: -0.7

What do the screens show for `CN(C)c1oc(-c2cccs2)nc1C#N`?
Vif imaging: 17.4; bovine MsrA act: -5.6; MsrA inh: 4.9*; Glyco luc inh: 1.7; aDG glyco up: -0.1; MsrA inh confirm: 2.8

What do the screens show for `CC(O)C(=O)NN=Cc1ccccc1C(=O)O` (configuration not stated)?
UCH37 DUB inh: -1.4

How did CCOC(=O)c1cc(CC)sc1N=CC1C(=O)CC(C)(C)CC1=O do in these assays?
UCH37 DUB inh: -1.3

Results for COc1ccc(N2CCN(CC(=O)Nc3ncc(C)s3)CC2)cc1 ?
Vif imaging: 24.8; bovine MsrA act: -5.8; MsrA inh: 1.1; Glyco luc inh: -1.2; UCH37 DUB inh: 0.7; aDG glyco up: -0.1

How did O=C(CSC(=S)N1CCCC1)N/N=C/c1c(O)[nH]c(=S)[nH]c1=O do in these assays?
Vif imaging: 6.9; bovine MsrA act: -1.3; MsrA inh: 5.2*; Glyco luc inh: 0.4; UCH37 DUB inh: 9.2; aDG glyco up: -0.2; MsrA inh confirm: 5.2*

How did CC(=O)Oc1ccc2c(=O)c(C=Nc3cc(=O)[nH]c(=S)[nH]3)coc2c1 do in these assays?
UCH37 DUB inh: 13.1

How did O=C1CCCC2=C1C(c1ccccc1)n1c(sc(=Cc3cccc(F)c3)c1=O)=N2 (configuration not stated) do in these assays?
UCH37 DUB inh: -4.4

How did Cc1c(C(=O)N/N=C/c2ccc(O)cc2)sc(=S)n1C do in these assays?
Vif imaging: -2.8; bovine MsrA act: -6.3; MsrA inh: 5.8*; Glyco luc inh: 4.4; aDG glyco up: -0.2; MsrA inh confirm: 4.8*

What do the screens show for `O=[N+]([O-])c1ccc(Cl)c(-c2ccc(/C=N/n3cnnc3)o2)c1`?
Vif imaging: -13.7; bovine MsrA act: -9.4; MsrA inh: 5.2*; Glyco luc inh: -1.5; aDG glyco up: 0.2; MsrA inh confirm: 6.0*

How did Cc1cc(N2CCN(S(=O)(=O)c3ccc(Cl)cc3)CC2)c2ccccc2n1 do in these assays?
Vif imaging: -16.8; bovine MsrA act: -8.5; MsrA inh: 1.2; Glyco luc inh: -3.1; UCH37 DUB inh: 5.7; aDG glyco up: 1.6

How did Nc1ccc(C(=O)N/N=C\C=C\c2cccc([N+](=O)[O-])c2)cc1 do in these assays?
Vif imaging: 1.1; bovine MsrA act: -9.8; MsrA inh: 9.9*; Glyco luc inh: 2.1; aDG glyco up: -0.2; MsrA inh confirm: 6.8*

What do the screens show for `O=C1CCC(=O)N1c1nc2nc(-c3ccccc3)cc(-c3ccccc3)n2n1`?
Vif imaging: 19.1; bovine MsrA act: -8.1; MsrA inh: 4.7*; Glyco luc inh: 1.6; UCH37 DUB inh: -66.5; aDG glyco up: 0.2; MsrA inh confirm: 1.9

Results for COc1ccccc1NS(=O)(=O)c1cc(NC(=O)c2ccc(Cl)nc2)ccc1Cl ?
Vif imaging: -11.7; bovine MsrA act: -1.8; MsrA inh: 0.3; Glyco luc inh: -5.3; UCH37 DUB inh: 3.8; aDG glyco up: 1.7

Results for CC(Cc1ccccc1)=NNc1ccc([N+](=O)[O-])cc1[N+](=O)[O-] ?
Vif imaging: 5.1; bovine MsrA act: -1.4; MsrA inh: -1.0; Glyco luc inh: -1.0; UCH37 DUB inh: 5.5; aDG glyco up: 1.3

Results for CCCCNC(=O)N(O)C1N(N=Cc2cccs2)C(=S)SC1(C)C (configuration not stated) ?
UCH37 DUB inh: 9.6

How did COc1c(O)ccc(/C=N\NC(=O)c2ccc3c(c2)OCO3)c1[N+](=O)[O-] do in these assays?
Vif imaging: -1.9; bovine MsrA act: -4.1; MsrA inh: 8.1*; Glyco luc inh: 1.5; aDG glyco up: 0.0; MsrA inh confirm: 4.9*

Results for CC(C)Oc1ccc(/C=N/NC(N)=S)cc1 ?
Vif imaging: 0.2; bovine MsrA act: -3.5; MsrA inh: 4.8*; Glyco luc inh: 6.5; aDG glyco up: -0.3; MsrA inh confirm: 2.3

Results for Cn1c(=NNC(=O)c2ccccc2Cl)sc2ccccc21 ?
UCH37 DUB inh: 0.5

What do the screens show for `CC1(C)OC(=O)C(=NNc2ccc(C(=O)O)cc2)C(=O)O1`?
Vif imaging: -1.7; bovine MsrA act: -4.8; MsrA inh: 4.8*; Glyco luc inh: -0.5; UCH37 DUB inh: 18.5; aDG glyco up: -0.1; MsrA inh confirm: 2.2

Results for CC(C)(C)[C@H](NC(=O)c1ccc(N)c(Cl)c1)C(=O)N1CCC[C@H]1C(=O)N[C@H](C#N)CC(=O)O ?
Vif imaging: -9.2; bovine MsrA act: -5.4; MsrA inh: 0.1; Glyco luc inh: 3.3; aDG glyco up: -0.2

What do the screens show for `O=C(NN=Cc1c[nH]c2ccccc12)c1ccncc1`?
UCH37 DUB inh: 5.3

How did CC(=O)c1ccc(N2CCN(S(=O)(=O)c3cccc4nsnc34)CC2)cc1 do in these assays?
Vif imaging: 8.2; bovine MsrA act: -11.8; MsrA inh: 4.7*; Glyco luc inh: 0.1; UCH37 DUB inh: 1.4; aDG glyco up: 0.0; MsrA inh confirm: 1.5
